We go through 25 molecules from ChEMBL document CHEMBL1795219, “4-alkoxy-3-arylfuran-2(5H)-ones as inhibitors of tyrosyl-tRNA synthetase: synthesis, molecular docking and antibacterial evaluation” (Bioorg Med Chem, 2011).

The nature of test [1]: Inhibition of Staphylococcus aureus TyrRS expressed in Escherichia coli using L-[ring-3,5-3H] tyrosine preincubated for 10 mins by scintillation counting. Put shortly: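 Aminoacylation assay with purified TyrRS (0.2 nM). Enzyme preincubated with a range of inhibitor concentrations for 10 min at room temperature, then prewarmed mix added at 37 °C. Final mix: 100 mM Tris/Cl pH 7.9, 50 mM KCl, 16 mM MgCl2, 5 mM ATP, 3 mM DTT, 4 mg/ml E. coli MRE600 tRNA, 10 uM tritiated L-tyrosine. Stopped at intervals in ice-cold 7% TCA, filtered, scintillation counted. Rate linear, under 50% tRNA acylation. IC50 is the concentration halving activity.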

Test [2] relates to Bacillus subtilis. The experiment in a line: Antibacterial activity against Bacillus subtilis ATCC 6633 after 24 hrs by MTT colorimetric method. The format is functional. The conditions noted are these: ATCC 6633, 24 h.
For test [3], the system named is Staphylococcus aureus. Nature of the test: Antibacterial activity against Staphylococcus aureus ATCC 25923 after 24 hrs by MTT colorimetric method. The format is functional. The conditions noted are these: ATCC 25923, 24 h.
Test [4] concerns Candida albicans. Nature of the test: Antibacterial activity against Candida albicans ATCC 10231 after 48 hrs by MTT colorimetric method. The test is classed as functional. The note with it: ATCC 10231, 48 h.
For test [5], the system named is Escherichia coli. The experiment in a line: Antibacterial activity against Escherichia coli ATCC 35218 after 24 hrs by MTT colorimetric method. The test is classed as functional. The conditions noted are these: ATCC 35218, 24 h.

In brackets after ≈: the same amount, converted by molar mass. Bounds are passed on as bounds.

With `CCCNCCOC1=C(c2ccccc2)C(=O)OC1`, in test [1], the half-maximal inhibitory concentration (IC50) came to 29.1 µM. Also, the MIC50 in test [2] is > 50 µg/mL; in test [3] it was 34.3 µg/mL (≈ 131 µM); in test [4], > 50 µg/mL; in test [5], > 50 µg/mL.
In test [1], `CCCCNCCOC1=C(c2ccccc2)C(=O)OC1` came in with an IC50 of 71.9 µM. This lies in the double-digit micromolar range.
The molecule `O=C1OCC(OCCNC2CCCCC2)=C1c1ccccc1` had an IC50 in test [1] of 87.4 µM.
For the molecule `O=C1OCC(OCCN2CCCCC2)=C1c1ccccc1`, the IC50 in test [1] stood at 53.6 µM.
For the molecule `O=C1OCC(OCCN2CCCC2)=C1c1ccccc1`, the 50% inhibitory concentration (IC50) in test [1] turned out to be 35.5 µM. This IC50 lies about 1.5-fold lower than the previous one.
Turning to `O=C1OCC(OCCN2CCOCC2)=C1c1ccccc1`, the IC50 in test [1] stood at 6.2 µM. Further, the MIC50 is 47.4 µg/mL (≈ 164 µM) in test [2], 10.4 µg/mL (≈ 35.9 µM) in test [3], 34.2 µg/mL (≈ 118 µM) in test [4] and > 50 µg/mL in test [5].
`CN1CCN(CCOC2=C(c3ccccc3)C(=O)OC2)CC1` gave an IC50 in test [1] of 8.6 µM. Further, the MIC50 was > 50 µg/mL in test [2], 16.5 µg/mL (≈ 54.6 µM) in test [3], > 50 µg/mL in test [4] and > 50 µg/mL in test [5].
As for `O=C1OCC(OCCNCc2ccccc2)=C1c1ccccc1`, in test [1], the half-inhibitory concentration (IC50) was > 100 µM.
Consider `O=C1OCC(OCCNNc2ccc([N+](=O)[O-])cc2)=C1c1ccccc1`, for which the IC50 in test [1] is > 100 µM.
For the molecule `COc1ccc(C2=C(OCCNC3CCCCC3)COC2=O)cc1OC`, the IC50 in test [1] was > 100 µM.
For the molecule `COc1ccc(C2=C(OCCN3CCCCC3)COC2=O)cc1OC`, the IC50 in test [1] was > 100 µM.
`COc1ccc(C2=C(OCCN3CCN(C)CC3)COC2=O)cc1OC`: the IC50 in test [1] is > 100 µM.
Regarding `CN1CCN(CCOC2=C(c3ccc(Cl)c(Cl)c3)C(=O)OC2)CC1`, the IC50 in test [1] is > 100 µM.
As for `O=C1OCC(OCCN2CCCCC2)=C1c1ccc(F)c(F)c1`, the IC50 in test [1] was > 100 µM.
In the case of `O=C1OCC(OCCN2CCOCC2)=C1c1cccc(Cl)c1`, it took 20.5 µM to reach half-maximal inhibition in test [1] (IC50).
The molecule `O=C1OCC(OCCN2CCOCC2)=C1c1cccc(Br)c1` yielded an IC50 in test [1] of 24.3 µM. Besides, the MIC50 was > 50 µg/mL in test [2], 25.5 µg/mL (≈ 69.3 µM) in test [3], > 50 µg/mL in test [4] and > 50 µg/mL in test [5].
With `COc1cccc(C2=C(OCCN3CCOCC3)COC2=O)c1`, in test [1], the IC50 worked out at 37.5 µM. In addition, the MIC50 is > 50 µg/mL in test [2], 40.8 µg/mL (≈ 128 µM) in test [3], > 50 µg/mL in test [4] and > 50 µg/mL in test [5].
The molecule `O=C1OCC(OCCN2CCOCC2)=C1c1ccc(Cl)cc1` had an IC50 in test [1] of 0.62 µM. Also, the MIC50 was 8.6 µg/mL (≈ 26.6 µM) in test [2], 1.3 µg/mL (≈ 4.02 µM) in test [3], 2.9 µg/mL (≈ 8.96 µM) in test [4] and > 50 µg/mL in test [5].
Regarding `O=C1OCC(OCCN2CCOCC2)=C1c1ccc(Br)cc1`, the IC50 in test [1] was determined as 2.4 µM. In addition, the MIC50 in test [2] is 15.8 µg/mL (≈ 42.9 µM); in test [3], 3 µg/mL (≈ 8.15 µM); in test [4], 12.7 µg/mL (≈ 34.5 µM); in test [5], > 50 µg/mL.
For `COc1ccc(C2=C(OCCN3CCOCC3)COC2=O)cc1`, 32.8 µM corresponded to half-maximal inhibition in test [1] (IC50). That is a double-digit micromolar value.
`O=C1OCC(OCCN2CCOCC2)=C1c1cccc(O)c1` showed an IC50 in test [1] of 25.6 µM. Further, the MIC50 is 47.4 µg/mL (≈ 155 µM) in test [2], 34.3 µg/mL (≈ 112 µM) in test [3], 47.2 µg/mL (≈ 155 µM) in test [4] and > 50 µg/mL in test [5].
`O=C1OCC(OCCN2CCOCC2)=C1c1ccc(O)cc1` displayed an IC50 in test [1] of 0.1 µM. Also, the MIC50 in test [2] is 2.1 µg/mL (≈ 6.88 µM); in test [3], 0.23 µg/mL (≈ 0.753 µM); in test [4] it was 1.1 µg/mL (≈ 3.6 µM); in test [5] it was > 50 µg/mL.
Take `NC[C@H]1O[C@H](O[C@H]2[C@H](O)[C@@H](O[C@H]3O[C@H](CO)[C@@H](O)[C@H](N)[C@H]3O)[C@H](N)C[C@@H]2N)[C@H](O)[C@@H](O)[C@@H]1O` [KANAMYCIN]: the MIC50 in test [2] was 0.48 µg/mL (≈ 0.991 µM); in test [3], 1.2 µg/mL (≈ 2.48 µM).
In test [4], `CC(=O)N1CCN(c2ccc(OCC3COC(Cn4ccnc4)(c4ccc(Cl)cc4Cl)O3)cc2)CC1` (configuration not stated) [KETOCONAZOLE] gave an MIC50 of 3.8 µg/mL (≈ 7.15 µM).
In turn, `CC1(C)S[C@@H]2[C@H](NC(=O)Cc3ccccc3)C(=O)N2[C@H]1C(=O)O` [PENICILLIN G] had an MIC50 in test [5] of 2.7 µg/mL (≈ 8.07 µM).
